# From article PMC10634270 (ACS Omega, 2023)
# What was measured:
# Hs27 fibroblasts = assay: Cell viability MTT assay on Hs27 fibroblasts; type: cell-based, human; conditions: for cytotoxicity against Hs27 fibroblasts (in words): either human cell line
# In short: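 In vitro viability screen on Hs27 human fibroblasts, the same cells that serve as hosts in the parasite proliferation assay. IC50 is reported with confidence intervals.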
# HeLa wt cells = assay: Cell viability MTT assay on HeLa wt cells; type: cell-based, human; conditions: for cytotoxicity against HeLa cells (in words): either human cell line
# [1] = Antioxidant ABTS decolorization assay; conditions: relative to ascorbic acid
# In short: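 Antioxidant capacity is read as ABTS radical decolorization. It is expressed relative to ascorbic acid as ascorbic acid equivalents in mol mol–1. Values are given with standard deviation.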
# [2] = Stability experiments in DMSO; type: physicochemical; conditions: up to 40 °C, over 24 h
Compound,cytotoxicity against Hs27 fibroblasts (in words) (Hs27 fibroblasts),cytotoxicity against HeLa cells (in words) (HeLa wt cells),ascorbic acid equivalent antioxidant capacity (AEAC) [1],also measured
"COc1cc(C)cc2oc(-c3ccc(C(F)(F)F)cc3)cc(=O)c12 [8ad, 5-Methoxy-7-methyl-2-(4-(trifluoromethyl)phenyl)-4H-chromen-4-one]",noncytotoxic,noncytotoxic,,
"COc1cc(OC)c2c(=O)cc(-c3ccc(C(F)(F)F)cc3)oc2c1 [8bd, 5,7-Dimethoxy-2-(4-(trifluoromethyl)phenyl)-4H-chromen-4-one]",noncytotoxic,noncytotoxic,,
"COc1ccc(-c2cc(=O)c3c(OC)cc(C)c(-c4c(C)cc(OC)c5c(=O)cc(-c6ccc(OC)cc6)oc45)c3o2)cc1 [9aa, rac-5,5′-Dimethoxy-2,2′-bis(4-methoxyphenyl)-7,7′-dimethyl-4H,4′H-[8,8′-bichromene]-4,4′-dione]",,,0.25 equiv ascorbic acid [mol mol^–1],
"COc1cc(C)c(-c2c(C)cc(OC)c3c(=O)cc(-c4ccc(N(C)C)cc4)oc23)c2oc(-c3ccc(N(C)C)cc3)cc(=O)c12 [9ac, rac-2,2′-Bis(4-(dimethylamino)phenyl)-5,5′-dimethoxy-7,7′-dimethyl-4H,4′H-[8,8′-bichromene]-4,4′-dione]",,,0.197 equiv ascorbic acid [mol mol^–,stability in DMSO [2]: stable
"COc1cc(C)c(-c2c(C)cc(OC)c3c(=O)cc(-c4ccc(C(F)(F)F)cc4)oc23)c2oc(-c3ccc(C(F)(F)F)cc3)cc(=O)c12 [9ad, rac-5,5′-Dimethoxy-7,7′-dimethyl-2,2′-bis(4-(trifluoromethyl)phenyl)-4H,4′H-[8,8′-bichromene]-4,4′-dione]",noncytotoxic,noncytotoxic,,
"COc1cc(OC)c2c(=O)cc(-c3ccc(C(F)(F)F)cc3)oc2c1-c1c(OC)cc(OC)c2c(=O)cc(-c3ccc(C(F)(F)F)cc3)oc12 [9bd, rac-5,5′,7,7′-Tetramethoxy-2,2′-bis(4-(trifluoromethyl)phenyl)-4H,4′H-[8,8′-bichromene]-4,4′-dione]",noncytotoxic,noncytotoxic,,
"Cc1cc(O)c2c(=O)cc(-c3ccc(N(C)C)cc3)oc2c1-c1c(C)cc(O)c2c(=O)cc(-c3ccc(N(C)C)cc3)oc12 [compound 11, rac-2,2′-Bis(4-(dimethylamino)phenyl)-5,5′-dihydroxy-7,7′-dimethyl-4H,4′H-[8,8′-bichromene]-4,4′-dione]",,,0.037 equiv ascorbic acid [mol mol^–,"IC50 (Hs27 fibroblasts; Homo sapiens, HS27, 24 h, read-out: IC50 (Hs27)): > 200 µM; IC50 (HeLa wt cells; Homo sapiens, HeLa, 48 h, read-out: IC50 (HeLa)): > 100 µM"
